Bioassay records deposited in PubChem BioAssay by Johns Hopkins Ion Channel Center.
Kir21 block: blocks the mouse Kir2.1 inward-rectifier potassium channel. P35561. HEK293-Kir2.1, FluxOR thallium flux fluorescence; stronger effect = lower value. B-score at 10 µM. 310,000 tested, 0.85% active;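 active = fluorescence ratio B-score at or below minus 3 SD of library scores, with starting-brightness B-score within 2 SD, cut at about -4.2 in these data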;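 also: channel flux triggered by added potassium and thallium sulfate stimulus; B-score of peak minus minimum fluorescence over baseline after thallium stimulus; more negative B-score means stronger Kir2.1 block with less thallium influx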
KCNK9 inh: inhibitors of human KCNK9 two-pore domain potassium channel. HEK293 KCNK9, FluxOR thallium flux fluorescence; stronger effect = lower value. Q9NPC2. 310,000 tested, 1.2% active. B-score at 10 µM;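 active = ratio B-score over 3 SD below the library mean, with starting fluorescence within 5 SD of its mean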;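 also: negative B-score means less thallium flux so channel inhibition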
KCNQ1 inh: human KCNQ1 channel inhibition | P51787 | CHO-K1 KCNQ1, FluxOR thallium flux fluorescence; stronger effect = higher value | B-score at 10 µM | 310,000 tested, 1.3% active | AID 2642;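 active = compounds whose thallium flux B-score, printed positive for inhibition, exceeds three library SD while starting fluorescence stays within three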;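 also: channel opened by potassium depolarization with thallium stimulus after 20 min compound exposure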
Target sequence (P51787 whole entry, looked up): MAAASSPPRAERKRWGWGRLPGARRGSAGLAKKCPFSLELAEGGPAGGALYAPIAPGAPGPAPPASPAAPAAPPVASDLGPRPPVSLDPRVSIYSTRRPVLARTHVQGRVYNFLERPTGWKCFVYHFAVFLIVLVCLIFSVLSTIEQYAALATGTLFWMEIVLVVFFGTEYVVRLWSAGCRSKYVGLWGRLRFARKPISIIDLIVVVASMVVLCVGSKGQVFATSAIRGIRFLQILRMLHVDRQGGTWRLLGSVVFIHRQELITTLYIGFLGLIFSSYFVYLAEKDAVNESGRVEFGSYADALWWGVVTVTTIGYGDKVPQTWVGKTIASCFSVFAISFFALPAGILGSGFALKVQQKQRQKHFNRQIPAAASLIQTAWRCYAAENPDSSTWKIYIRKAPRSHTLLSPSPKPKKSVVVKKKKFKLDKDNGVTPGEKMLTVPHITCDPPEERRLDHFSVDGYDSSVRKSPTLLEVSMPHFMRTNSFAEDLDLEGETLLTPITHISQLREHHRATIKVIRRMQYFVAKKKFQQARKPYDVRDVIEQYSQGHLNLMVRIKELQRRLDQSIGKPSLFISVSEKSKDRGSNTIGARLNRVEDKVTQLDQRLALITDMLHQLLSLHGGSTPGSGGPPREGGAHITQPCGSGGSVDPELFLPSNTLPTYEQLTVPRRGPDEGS
hERG rescue: hERG (human) protection from proarrhythmic block; Q12809; CHO-hERG, FluxOR thallium flux, dofetilide IC70 present; activation (rescue from dofetilide block), less the hit threshold, % at 10 µM; 310,000 tested, 0.51% active; AID 1511;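 active = activation above the mean of controls blocked by dofetilide plus 5 SD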;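 also: thallium influx through hERG after potassium depolarization seen as dye fluorescence rise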
KCNQ1 act: potentiates or activates the human KCNQ1 potassium channel; CHO-K1 KCNQ1, thallium flux FluxOR fluorescence; stronger effect = higher value; B-score at 10 µM; 310,000 tested, 0.35% active; AID 2648;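 active = fluorescence ratio B-score, a plate-corrected score, at least three library SD, with initial intensity B-score within 5 SD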
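assay system = CHO-K1 cells stably expressing KCNQ1 | medium = assay buffer, equal DMSO in all wells | timing = 37 °C overnight plating, 90-min dark dye load, 20-min compound pretreatment | measured by = kinetic FluxOR thallium fluorescence, 10-s 1-Hz baseline, 110-s post-stimulus read | measure = fluorescence change relative to baseline, converted to B score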
KCNK3 block: human KCNK3 channel inhibition, primary screen. CHO-KCNK3 thallium flux, FluxOR fluorescence; stronger effect = lower value. O14649. 340,000 tested, 0.84% active. B-score at 10 µM;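 active = B-score under library mean minus 4 SD, starting fluorescence ratio at most library mean plus 5 SD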;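 also: more negative B-score means stronger inhibition of thallium flux through KCNK3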
Numbers stand for hits; . = inactive; / = no result given. The list is not random: actives were taken first. Their share in the collection is about 3.7%.

SMILES	Kir21 block	KCNK9 inh	KCNQ1 inh	hERG rescue	KCNQ1 act	KCNK3 block
Cc1ccc(N(C(=O)CNC(=O)c2ccco2)C(C(=O)NC2CCCCC2)c2cccnc2)cc1 (stereo unspecified)	.	.	.	.	.	.
Cc1cccc(C(=O)Nc2sc(C)c(-c3ccccc3)c2C#N)c1	.	.	6	.	.	.
CCC(C(=O)Nc1cccc(S(=O)(=O)N(C)c2ccccc2)c1)c1ccccc1 (stereo unspecified)	/	/	/	/	/	-9.9
COc1ccccc1COC(=O)c1cccc(S(=O)(=O)N2CCCC2)c1	/	/	/	/	/	-9.6
c1ccc(-c2onc(-c3ccco3)c2-c2ccc3[nH]ccc3c2)cc1	.	.	.	.	.	.
NC(N)=NN=C(c1ccc(F)cc1)c1ccc(C(F)(F)F)cc1	/	/	/	/	/	.
O=c1c2ccccc2nc(-c2ccc(Cl)c(Cl)c2)n1O	.	.	.	21	37	.
O=S(=O)(c1ccc(SCc2cccc(Cl)c2)nc1)N1CCCC1	/	/	/	/	/	-9.5
CSc1nc(C)c(Cc2ccccc2)c(=O)[nH]1	.	.	.	.	.	.
COc1ccccc1/C=C/C=C1\Oc2c(ccc(O)c2CN(C)C)C1=O	.	.	10	.	.	.
CC1(c2ccc3ccccc3c2)NC(=O)N(CC(=O)NCC(C)(C)N2CCOCC2)C1=O (stereo unspecified)	.	.	.	.	.	.
O=C1c2ccccc2-c2onc3ccc(N4CCCC4)c1c23	.	.	.	.	.	.
Cn1c(SCc2c(Cl)cccc2Cl)nc(C(F)(F)F)cc1=O	.	-6.7	.	.	.	.
CC1(C)Cc2cccc(OCC(=O)NCc3ccc(F)cc3)c2O1	/	/	/	/	/	.
CCOc1ccc2[nH]c(=O)c(CN(Cc3ccco3)Cc3nnnn3Cc3ccccc3)cc2c1	.	.	.	.	.	.
Cc1nc2c3cc(F)ccc3n(Cc3ccccc3F)c2s1	.	-8	.	.	.	.
Cc1ccc(NC(=S)NCC2CCN(C(C)c3ccccc3)C2)cc1 (stereo unspecified)	.	.	.	.	.	.
CC(Oc1cccc(Cl)c1)C(=O)NCc1ccc(S(N)(=O)=O)cc1 (stereo unspecified)	.	.	.	.	.	.
CC(=O)Nc1ccc(S(=O)(=O)N(C)CC(=O)OC2CCCCC2=O)cc1 (stereo unspecified)	/	/	/	/	/	.
COc1ccc2sc(C)[n+](C)c2c1	.	.	.	4.6	.	.
CCCCNC(=O)c1ccccc1SCC(=O)NC1CCCCCCC1	/	/	/	/	/	.
O=C(c1ccc([N+](=O)[O-])cc1)N1CCC(Cc2ccccc2)CC1	.	-7.4	.	.	.	.
CCOC(=O)N1CCc2c(sc3c2c(=O)n(-c2ccc(CC)cc2)c(=O)n3CC(=O)NCC2CCCO2)C1 (stereo unspecified)	.	.	.	.	.	.
CC(C)c1ccc(OCC(=O)NC2CC(C)(C)NC(C)(C)C2)c(Br)c1	.	.	.	.	.	.
CN(N=Nc1cccc([N+](=O)[O-])c1)c1ccccc1	.	-6.68	.	.	.	.
SMILES	Kir21 block	KCNK9 inh	KCNQ1 inh	hERG rescue	KCNQ1 act	KCNK3 block
O=C(CCNC(=O)c1ccc(Cl)cc1)Nc1ccccc1N1CCCCC1	-4.6	.	.	.	.	.
COc1ccc(NC(=O)c2ccc(NC(=O)CSc3nc(N)cc(=O)[nH]3)cc2)cc1	/	/	/	/	/	.
N#Cc1c(C#N)c(SSc2c(C#N)c(C#N)c(N)n2-c2ccccc2)n(-c2ccccc2)c1N	/	/	/	/	/	.
O=C(COc1ccccc1F)Nc1ccc2c(c1)OCCO2	.	.	.	.	.	.
CCCN1C(=O)/C(=C\C=C2\N(CC)c3ccccc3C2(C)C)SC1=S	.	.	9	.	.	.
O=C(NCc1ccco1)c1cccc(NS(=O)(=O)c2cccc(F)c2)c1	.	.	.	.	.	.
CSCCC(NC(=O)OCc1ccccc1)C(=O)NCc1cccnc1 (stereo unspecified)	.	.	.	.	.	.
Cc1ccc(NC(=O)COC(=O)c2ccc(NC(=O)CC#N)cc2)cc1S(=O)(=O)N1CCOCC1	/	/	/	/	/	.
NS(=O)(=O)c1cccc(NC(=O)COC(=O)CCN2C(=O)c3ccccc3C2=O)c1	/	/	/	/	/	.
CCOC(=O)N1CCN(S(=O)(=O)c2ccc3c(c2)OCC(=O)N3)CC1	.	.	.	10	.	.
COc1ccc(OC)c(S(=O)(=O)Nc2ccc3c(c2)N(C(C)=O)CCC3)c1	.	.	.	.	13	.
